From ChEMBL document CHEMBL2177085 (J Med Chem, 2012) come the findings set out here.

Assay [1] has as its system MKN-45. Nature of the assay: Cytotoxic activity against human MKN45 cells assessed as cell viability at 5 uM incubated for 5 days by MTT assay. In kind it is functional. The settings on record: MKN-45, 120 h, read-out: Activity. A digest of the protocol: (§1)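 MTT viability: exponentially growing cells, 10 000 viable cells/well in RPMI plated overnight, then exposed to test compounds for 3 days (HT-29, Molm-14) or 5 days (Mkn-45) at 37 °C, 5% CO2. MTT added for 4 h, then SDS/HCl solubilization overnight and absorbance read at 562 nm. Viability is expressed relative to untreated cells (100%). Triplicate.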

For assay [2], the system named is MKN-45. Nature of the assay: Cytotoxic activity against human MKN45 cells assessed as cell viability at 1 uM incubated for 5 days by MTT assay. In kind it is functional. The note with it: MKN-45, 120 h, read-out: Activity. The gist of the method: as §1
On the technique in general: Tetrazolium dyes change colour on reduction, which living cells bring about.

In assay [3] the test system is MKN-45. As to the kind of experiment: Cytotoxic activity against human MKN45 cells assessed as cell viability at 0.5 uM incubated for 5 days by MTT assay. The format is functional. The note with it: MKN-45, 120 h, read-out: Activity. A digest of the protocol: as §1
The target in assay [4] is Protein kinase C iota type (Homo sapiens) (UniProt P41743). As to the kind of experiment: Inhibition of PKCiota assessed as enzyme residual activity at 10 uM relative to untreated control. The gist of the method: (§2)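 Residual kinase activity at 10 μM compound, determined by a commercial kinase profiling service (Millipore) across 15 kinases of different classes. Each compound tested in duplicate.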

Assay [5] deals with Protein kinase C epsilon type (Homo sapiens) (UniProt Q02156). Nature of the assay: Inhibition of PKCepsilon assessed as enzyme residual activity at 10 uM relative to untreated control. The gist of the method:
as §2

Assay [6] addresses Protein kinase C gamma type (Homo sapiens) (UniProt P05129). As to the kind of experiment: Inhibition of PKCgamma assessed as enzyme residual activity at 10 uM relative to untreated control. A digest of the protocol:
as §2

In assay [7] the target is Protein kinase C alpha type (Homo sapiens) (UniProt P17252). As to the kind of experiment: Inhibition of PKCalpha assessed as enzyme residual activity at 10 uM relative to untreated control. A digest of the protocol:
as §2

Assay [8] addresses Platelet-derived growth factor receptor beta (Homo sapiens) (UniProt P09619). As to the kind of experiment: Inhibition of PDGFRbeta assessed as enzyme residual activity at 10 uM relative to untreated control. The gist of the method: as §2
Assay [9] has as its target Epidermal growth factor receptor (Homo sapiens) (UniProt P00533). Nature of the assay: Inhibition of EGFR assessed as enzyme residual activity at 10 uM relative to untreated control. A digest of the protocol:
as §2

The target in assay [10] is RAF proto-oncogene serine/threonine-protein kinase (Homo sapiens) (UniProt P04049). As to the kind of experiment: Inhibition of c-RAF assessed as enzyme residual activity at 10 uM relative to untreated control. The gist of the method:
as §2

Assay [11] has as its target Cyclin-dependent kinase 1/cyclin B1 (Homo sapiens) (UniProt P06493+P14635). Nature of the assay: Inhibition of CDK1/cyclinB assessed as enzyme residual activity at 10 uM relative to untreated control. The format is protein-complex assay. A digest of the protocol:
as §2

Assay [12] deals with Glycogen synthase kinase-3 beta (Homo sapiens, UniProt P49841). Nature of the assay: Inhibition of GSK3beta. The gist of the method: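 IC50 determined by a commercial kinase profiling service (Millipore IC50 Profiler); duplicate testing.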
Assay [13] concerns the target T1, Receptor-type tyrosine-protein kinase FLT3 (Homo sapiens, UniProt P36888).
T1 sequence (P36888 whole entry): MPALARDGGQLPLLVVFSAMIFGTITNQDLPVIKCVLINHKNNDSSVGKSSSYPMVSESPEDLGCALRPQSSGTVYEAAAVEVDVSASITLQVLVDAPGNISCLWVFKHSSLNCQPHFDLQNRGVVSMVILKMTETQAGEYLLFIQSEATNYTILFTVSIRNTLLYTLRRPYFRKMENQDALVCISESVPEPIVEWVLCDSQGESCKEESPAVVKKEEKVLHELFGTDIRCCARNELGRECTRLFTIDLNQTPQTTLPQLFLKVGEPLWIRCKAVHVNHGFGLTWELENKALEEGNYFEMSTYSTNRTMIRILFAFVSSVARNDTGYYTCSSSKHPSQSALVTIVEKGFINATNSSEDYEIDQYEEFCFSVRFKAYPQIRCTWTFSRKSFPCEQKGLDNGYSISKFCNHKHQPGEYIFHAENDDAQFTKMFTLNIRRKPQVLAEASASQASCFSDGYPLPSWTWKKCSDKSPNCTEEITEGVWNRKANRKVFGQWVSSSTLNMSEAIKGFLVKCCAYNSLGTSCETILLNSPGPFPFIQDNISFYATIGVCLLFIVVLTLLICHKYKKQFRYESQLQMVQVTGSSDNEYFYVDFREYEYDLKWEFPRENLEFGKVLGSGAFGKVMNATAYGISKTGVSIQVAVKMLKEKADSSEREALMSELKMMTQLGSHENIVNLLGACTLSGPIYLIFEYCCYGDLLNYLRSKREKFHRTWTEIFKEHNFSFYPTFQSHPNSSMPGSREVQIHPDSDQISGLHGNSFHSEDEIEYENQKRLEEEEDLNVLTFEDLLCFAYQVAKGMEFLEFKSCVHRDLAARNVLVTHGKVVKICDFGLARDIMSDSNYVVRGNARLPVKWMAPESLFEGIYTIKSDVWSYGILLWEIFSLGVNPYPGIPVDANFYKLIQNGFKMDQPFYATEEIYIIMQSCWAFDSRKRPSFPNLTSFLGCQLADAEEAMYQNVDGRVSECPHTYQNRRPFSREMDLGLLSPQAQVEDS
As to the kind of experiment: Inhibition of FLT3. The gist of the method:
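Run as an outsourced kinase profiling service (Millipore IC50 Profiler), with the protocol referred to the provider. Gives IC50 values and residual activity at 10 μM test compound. Compounds tested in duplicate.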

In assay [14] the test system is MKN-45. As to the kind of experiment: Induction of apoptosis in human MKN45 assessed as accumulation at subG1 phase at 20 uM incubated for 7 days by flow cytometry (reference value: 10.9 +/- 3.2%). In kind it is functional. In general terms: In flow cytometry, cells or beads pass a laser one at a time.
In assay [15] the test system is MKN-45. As to the kind of experiment: Induction of apoptosis in human MKN45 assessed as accumulation at subG1 phase at 10 uM incubated for 7 days by flow cytometry (reference value: 10.9 +/- 3.2%). In kind it is functional.
In assay [16] the test system is MKN-45. As to the kind of experiment: Induction of apoptosis in human MKN45 assessed as accumulation at subG1 phase at 5 uM incubated for 7 days by flow cytometry (reference value: 10.9 +/- 3.2%). The format is functional.
Assay [17] has as its system MKN-45. Nature of the assay: Induction of apoptosis in human MKN45 assessed as accumulation at subG1 phase at 1 uM incubated for 7 days by flow cytometry (reference value: 10.9 +/- 3.2%). In kind it is functional.
In assay [18] the test system is HUVEC. As to the kind of experiment: Induction of apoptosis in human HUVEC assessed as accumulation at subG1 phase at 2.6 uM incubated for 4 days by flow cytometry (reference value: 15.4 +/- 1.5%). The format is functional.
The subject of assay [19] is HUVEC. Nature of the assay: Induction of apoptosis in human HUVEC assessed as accumulation at subG1 phase at 0.79 uM incubated for 4 days by flow cytometry (reference value: 15.4 +/- 1.5%). In kind it is functional.
Assay [20] concerns MOLM-14. As to the kind of experiment: Cytotoxic activity against human MOLM14 cells assessed as cell viability at 20 uM incubated for 3 days by MTT assay. In kind it is functional. The settings on record: MOLM-14, 72 h, read-out: Activity. The gist of the method: as §1
Assay [21] has as its system MOLM-14. As to the kind of experiment: Cytotoxic activity against human MOLM14 cells assessed as cell viability at 10 uM incubated for 3 days by MTT assay. The format is functional. The settings on record: MOLM-14, 72 h, read-out: Activity. A digest of the protocol: as §1
Assay [22] deals with MOLM-14. As to the kind of experiment: Cytotoxic activity against human MOLM14 cells assessed as cell viability at 1 uM incubated for 3 days by MTT assay. The format is functional. The settings on record: MOLM-14, 72 h, read-out: Activity. The gist of the method:
as §1

The test system of assay [23] is MOLM-14. As to the kind of experiment: Cytotoxic activity against human MOLM14 cells assessed as cell viability at 0.5 uM incubated for 3 days by MTT assay. In kind it is functional. The note with it: MOLM-14, 72 h, read-out: Activity. A digest of the protocol: as §1
Assay [24] relates to MKN-45. As to the kind of experiment: Cytotoxic activity against human MKN45 cells assessed as cell viability at 20 uM incubated for 5 days by MTT assay. In kind it is functional. The note with it: MKN-45, 120 h, read-out: Activity. A digest of the protocol: as §1

Sequence of Epidermal growth factor receptor (Homo sapiens) (P00533 whole entry): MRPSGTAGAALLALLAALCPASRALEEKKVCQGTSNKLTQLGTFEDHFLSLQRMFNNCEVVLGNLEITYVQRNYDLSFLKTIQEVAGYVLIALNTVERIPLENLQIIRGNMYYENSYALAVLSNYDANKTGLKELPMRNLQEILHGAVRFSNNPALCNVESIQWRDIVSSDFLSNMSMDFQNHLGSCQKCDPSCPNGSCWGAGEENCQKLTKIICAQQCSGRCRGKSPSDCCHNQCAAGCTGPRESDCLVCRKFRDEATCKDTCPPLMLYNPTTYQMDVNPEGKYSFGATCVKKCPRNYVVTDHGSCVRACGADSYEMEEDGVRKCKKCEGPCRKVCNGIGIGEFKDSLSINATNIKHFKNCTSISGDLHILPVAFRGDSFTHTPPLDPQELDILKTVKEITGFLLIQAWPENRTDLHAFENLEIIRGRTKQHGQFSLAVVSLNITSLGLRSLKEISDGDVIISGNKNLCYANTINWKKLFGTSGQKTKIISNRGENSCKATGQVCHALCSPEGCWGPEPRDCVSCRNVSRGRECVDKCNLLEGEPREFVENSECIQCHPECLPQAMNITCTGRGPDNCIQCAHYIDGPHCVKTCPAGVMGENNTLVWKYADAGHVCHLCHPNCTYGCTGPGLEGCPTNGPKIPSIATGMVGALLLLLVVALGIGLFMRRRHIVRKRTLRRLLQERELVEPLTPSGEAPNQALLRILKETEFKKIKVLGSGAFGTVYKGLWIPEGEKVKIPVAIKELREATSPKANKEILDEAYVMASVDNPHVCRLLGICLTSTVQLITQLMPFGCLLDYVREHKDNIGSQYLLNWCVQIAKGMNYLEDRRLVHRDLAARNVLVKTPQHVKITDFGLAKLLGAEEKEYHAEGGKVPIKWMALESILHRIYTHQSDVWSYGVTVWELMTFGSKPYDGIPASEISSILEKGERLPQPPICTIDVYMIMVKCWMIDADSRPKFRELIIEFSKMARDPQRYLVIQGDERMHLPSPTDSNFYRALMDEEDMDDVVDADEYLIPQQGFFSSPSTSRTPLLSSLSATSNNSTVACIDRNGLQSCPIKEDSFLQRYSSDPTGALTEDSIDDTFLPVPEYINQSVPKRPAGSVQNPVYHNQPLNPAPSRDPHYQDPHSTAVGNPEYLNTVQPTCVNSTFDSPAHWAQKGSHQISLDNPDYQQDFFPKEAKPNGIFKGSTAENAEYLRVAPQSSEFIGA
Sequence of RAF proto-oncogene serine/threonine-protein kinase (Homo sapiens) (P04049 whole entry): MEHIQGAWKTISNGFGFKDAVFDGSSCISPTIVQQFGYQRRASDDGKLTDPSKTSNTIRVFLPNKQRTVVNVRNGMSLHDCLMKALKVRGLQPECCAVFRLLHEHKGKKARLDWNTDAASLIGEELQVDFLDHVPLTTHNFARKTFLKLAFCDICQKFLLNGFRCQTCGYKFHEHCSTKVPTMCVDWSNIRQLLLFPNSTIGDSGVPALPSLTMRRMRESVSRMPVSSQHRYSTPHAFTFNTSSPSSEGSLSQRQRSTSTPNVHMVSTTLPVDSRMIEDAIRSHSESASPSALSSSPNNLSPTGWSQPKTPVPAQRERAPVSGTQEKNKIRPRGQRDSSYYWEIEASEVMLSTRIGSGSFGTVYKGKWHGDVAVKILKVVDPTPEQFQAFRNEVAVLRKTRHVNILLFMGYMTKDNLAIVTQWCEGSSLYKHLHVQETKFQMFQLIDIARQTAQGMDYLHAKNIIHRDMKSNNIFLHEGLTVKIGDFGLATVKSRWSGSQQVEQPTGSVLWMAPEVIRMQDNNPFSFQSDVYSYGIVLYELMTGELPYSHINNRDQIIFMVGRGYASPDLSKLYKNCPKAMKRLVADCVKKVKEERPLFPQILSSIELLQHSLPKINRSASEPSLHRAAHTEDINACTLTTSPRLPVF
Sequence of Protein kinase C epsilon type (Homo sapiens) (Q02156 whole entry): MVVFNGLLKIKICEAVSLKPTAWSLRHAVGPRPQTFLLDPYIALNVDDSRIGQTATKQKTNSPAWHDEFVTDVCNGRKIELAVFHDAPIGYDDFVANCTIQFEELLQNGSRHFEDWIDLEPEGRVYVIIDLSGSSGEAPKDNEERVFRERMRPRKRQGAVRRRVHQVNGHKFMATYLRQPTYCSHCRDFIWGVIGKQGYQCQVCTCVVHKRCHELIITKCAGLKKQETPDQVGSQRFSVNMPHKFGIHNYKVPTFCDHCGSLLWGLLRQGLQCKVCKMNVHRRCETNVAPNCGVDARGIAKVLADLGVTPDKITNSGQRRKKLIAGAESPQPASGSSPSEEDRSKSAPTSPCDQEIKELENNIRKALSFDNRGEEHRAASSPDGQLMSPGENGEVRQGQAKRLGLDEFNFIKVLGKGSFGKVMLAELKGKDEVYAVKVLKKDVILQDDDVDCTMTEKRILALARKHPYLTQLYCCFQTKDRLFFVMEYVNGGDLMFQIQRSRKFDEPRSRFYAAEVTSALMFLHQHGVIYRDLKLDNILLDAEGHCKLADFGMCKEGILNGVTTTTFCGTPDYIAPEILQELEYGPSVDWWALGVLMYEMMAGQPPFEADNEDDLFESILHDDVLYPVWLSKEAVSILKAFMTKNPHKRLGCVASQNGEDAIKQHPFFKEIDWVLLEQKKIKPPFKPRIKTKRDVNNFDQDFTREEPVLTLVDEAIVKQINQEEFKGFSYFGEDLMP
Sequence of Glycogen synthase kinase-3 beta (P49841 whole entry): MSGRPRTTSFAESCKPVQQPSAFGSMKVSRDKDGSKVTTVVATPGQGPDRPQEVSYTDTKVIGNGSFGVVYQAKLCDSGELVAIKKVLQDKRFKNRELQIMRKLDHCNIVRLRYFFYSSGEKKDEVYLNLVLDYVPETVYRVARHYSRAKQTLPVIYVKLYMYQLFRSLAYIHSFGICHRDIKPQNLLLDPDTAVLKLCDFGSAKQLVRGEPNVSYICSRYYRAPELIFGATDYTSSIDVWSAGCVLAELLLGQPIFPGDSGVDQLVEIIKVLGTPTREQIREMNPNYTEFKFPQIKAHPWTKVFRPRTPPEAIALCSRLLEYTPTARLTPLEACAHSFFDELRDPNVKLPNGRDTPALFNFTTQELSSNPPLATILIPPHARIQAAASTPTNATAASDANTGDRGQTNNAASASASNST
Sequence of Platelet-derived growth factor receptor beta (Homo sapiens) (P09619 whole entry): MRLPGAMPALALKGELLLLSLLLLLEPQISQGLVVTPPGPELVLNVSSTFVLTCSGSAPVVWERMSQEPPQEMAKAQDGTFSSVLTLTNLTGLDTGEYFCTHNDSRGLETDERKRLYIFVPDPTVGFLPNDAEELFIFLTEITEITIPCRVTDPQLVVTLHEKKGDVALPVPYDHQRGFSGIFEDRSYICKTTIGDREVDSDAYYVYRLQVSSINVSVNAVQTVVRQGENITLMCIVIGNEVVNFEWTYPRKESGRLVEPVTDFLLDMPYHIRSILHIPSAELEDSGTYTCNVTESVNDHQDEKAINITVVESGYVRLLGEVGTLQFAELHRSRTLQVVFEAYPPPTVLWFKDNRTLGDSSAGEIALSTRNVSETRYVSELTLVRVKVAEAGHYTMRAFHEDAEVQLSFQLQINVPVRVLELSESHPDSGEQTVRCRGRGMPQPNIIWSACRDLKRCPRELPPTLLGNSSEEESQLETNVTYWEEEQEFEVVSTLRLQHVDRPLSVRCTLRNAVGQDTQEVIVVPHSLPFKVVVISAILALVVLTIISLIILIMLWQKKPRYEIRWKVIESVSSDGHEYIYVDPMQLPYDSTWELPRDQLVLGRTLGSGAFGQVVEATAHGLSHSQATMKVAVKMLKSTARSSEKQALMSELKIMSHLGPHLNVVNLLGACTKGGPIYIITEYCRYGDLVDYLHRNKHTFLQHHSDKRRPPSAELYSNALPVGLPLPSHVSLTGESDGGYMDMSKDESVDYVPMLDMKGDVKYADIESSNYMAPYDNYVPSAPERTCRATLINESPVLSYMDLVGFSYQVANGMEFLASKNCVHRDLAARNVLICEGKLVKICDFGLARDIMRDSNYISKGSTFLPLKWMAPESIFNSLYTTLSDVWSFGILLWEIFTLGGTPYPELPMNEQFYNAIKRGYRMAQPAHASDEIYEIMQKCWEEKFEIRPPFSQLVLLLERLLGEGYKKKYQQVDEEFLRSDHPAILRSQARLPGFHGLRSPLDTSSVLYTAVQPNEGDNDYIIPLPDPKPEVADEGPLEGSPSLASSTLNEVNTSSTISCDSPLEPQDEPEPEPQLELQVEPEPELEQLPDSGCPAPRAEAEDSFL

In the case of `COc1cc(C2=C(c3c[nH]c4cnccc34)C(=O)NC2=O)cc(OC)c1OC`, the viability at 5 µM in the assay on MKN-45 [1] worked out at 105%. The viability at 1 µM is 107% in the assay on MKN-45 [2] and 54.2% in the assay on MOLM-14 [22]. Also, the viability at 0.5 µM in the assay on MKN-45 [3] came out at 99.2%; in the assay with MOLM-14 [23], 73.4%. Also, the Activity was found to be 99% in assay [4]; 75% in assay [5]; 83% in [6]; 80% in assay [7]; 106% in assay [8]; 111% in assay [9]. The Activity in assay [10] came out at 117%; in assay [11], 80%; in the assay on MKN-45 [14] it was 28.3%; in the assay on MKN-45 [15], 16.5%; with MKN-45 [16], 15.8%; with MKN-45 [17], 12.8%. Further, the Activity worked out at 66.3% in the assay with HUVEC [18] and 48% in the assay with HUVEC [19]. For the same compound, the IC50 (in general, the concentration that inhibits the measured activity by half) was 9 nM in assay [12] and 18 nM in assay [13]. Besides, the viability at 20 µM in the assay on MOLM-14 [20] is 5.39%; in the assay on MKN-45 [24] it was 101%. For the same compound, the viability at 10 µM in the assay with MOLM-14 [21] amounted to 9.35%.
